# ChEMBL document CHEMBL2146397, “The Substrate-Activity-Screening methodology applied to receptor tyrosine kinases: a proof-of-concept study” (Eur J Med Chem, 2012)
# Activity calls are given as the source filed them. The calls are words filed in the database; no cut-off is given here. Numbered stars: 1 amine (or outer) side, 2 acyl side, 3 side chain; on linkers, the order of the positions; unused ones are H or OH. Square brackets hold non-standard residues; d marks the D form. Peptide text beside a SMILES is read from it. X7 = O=C([C@H](Cc1ccc(C(O)P(=O)(O)O)cc1)N[*:1])[*:2]; Trp(6-Cl) = N[C@@H](Cc1c[nH]c2cc(Cl)ccc12)C(=O)O; Phe(4-Cl) = N[C@@H](Cc1ccc(Cl)cc1)C(=O)O; 3Pal = N[C@@H](Cc1cccnc1)C(=O)O
# Experiments:
# [1] = Solubility of the compound at >1 mM; format: physicochemical
# [2] = molecular target: T1, Insulin-like growth factor 1 receptor (Homo sapiens, UniProt P08069); experiment: Activity at pre-activated human GST-His6-tagged IGF-1R expressed in Sf9 cells up to 1 mM measured every 2 mins for 60 mins by Michaelis-Menten constant based ADP Quest assay
# Summary of the method: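 Reactions used the same buffer plus 0.1 mg/mL BSA, pre-activated GST-His6-IGF-1R, peptide substrate titrated up to 1 mM, and ADP Quest reagents. ATP started the reaction. Fluorescence was read every 2 min for 60 min. KM came from a Michaelis-Menten fit, n = 3 independent experiments.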
# [3] = molecular target: T1, Insulin-like growth factor 1 receptor; experiment: Activity at pre-activated human GST-His6-tagged IGF-1R expressed in Sf9 cells assessed as initial phosphorylation rate at 10 uM measured every 2 mins for 60 mins by Michaelis-Menten constant based ADP Quest assay
# Summary of the method: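 Reaction buffer was the same plus 0.1 mg/mL BSA, with kinase, peptide substrate and detection reagents. Started with ATP; fluorescence read every 2 min for 60 min; 3 independent experiments.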
# [4] = molecular target: T1, Insulin-like growth factor 1 receptor; experiment: Inhibition of pre-activated human GST-His6-tagged IGF-1R expressed in Sf9 cells using Ac-EAEDEPEGDYFEWLE-NHMe as substrate after 25 mins by luminescence assay
# T1 sequence (P08069 31-736 limits assumed): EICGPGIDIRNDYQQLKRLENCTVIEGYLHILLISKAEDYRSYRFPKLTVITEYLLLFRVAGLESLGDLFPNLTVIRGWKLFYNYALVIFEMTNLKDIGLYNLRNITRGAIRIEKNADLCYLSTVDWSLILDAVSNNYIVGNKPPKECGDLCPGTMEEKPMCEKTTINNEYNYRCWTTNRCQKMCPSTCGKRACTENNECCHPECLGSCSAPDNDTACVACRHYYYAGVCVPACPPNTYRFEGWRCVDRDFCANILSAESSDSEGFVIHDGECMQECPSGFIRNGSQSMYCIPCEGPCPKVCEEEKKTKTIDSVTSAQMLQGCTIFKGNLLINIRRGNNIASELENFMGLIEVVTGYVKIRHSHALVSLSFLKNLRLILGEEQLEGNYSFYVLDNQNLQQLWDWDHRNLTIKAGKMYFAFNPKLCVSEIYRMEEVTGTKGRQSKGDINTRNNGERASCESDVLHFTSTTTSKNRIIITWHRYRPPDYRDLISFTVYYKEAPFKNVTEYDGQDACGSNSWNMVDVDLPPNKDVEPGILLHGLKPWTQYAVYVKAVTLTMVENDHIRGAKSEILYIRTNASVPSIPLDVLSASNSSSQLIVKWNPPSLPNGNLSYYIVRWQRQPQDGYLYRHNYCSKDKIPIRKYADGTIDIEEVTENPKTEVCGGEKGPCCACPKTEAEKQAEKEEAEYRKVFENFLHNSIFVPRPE
# T1 sequence (P08069 741-1367 limits assumed): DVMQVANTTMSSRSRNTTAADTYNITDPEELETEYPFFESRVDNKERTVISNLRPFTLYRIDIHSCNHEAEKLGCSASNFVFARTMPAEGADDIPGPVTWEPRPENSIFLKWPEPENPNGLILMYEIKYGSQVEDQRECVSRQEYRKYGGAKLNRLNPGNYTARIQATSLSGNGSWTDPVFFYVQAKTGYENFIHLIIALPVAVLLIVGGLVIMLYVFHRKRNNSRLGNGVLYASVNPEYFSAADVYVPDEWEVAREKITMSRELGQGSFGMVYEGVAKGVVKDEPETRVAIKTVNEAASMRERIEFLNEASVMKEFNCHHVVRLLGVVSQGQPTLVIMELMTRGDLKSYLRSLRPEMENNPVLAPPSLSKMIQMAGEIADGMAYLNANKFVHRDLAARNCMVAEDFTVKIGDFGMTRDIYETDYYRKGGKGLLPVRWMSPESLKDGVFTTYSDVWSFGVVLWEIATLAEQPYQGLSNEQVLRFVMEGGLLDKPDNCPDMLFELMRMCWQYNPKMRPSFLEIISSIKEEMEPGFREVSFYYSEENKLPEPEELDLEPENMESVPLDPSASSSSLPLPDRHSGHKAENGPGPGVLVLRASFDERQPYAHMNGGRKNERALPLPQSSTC
solubility [1],Activity [3] [nM/s],Structure (SMILES),further results
Insoluble,,CNC(=O)[C@@H](Cc1c[nH]c2ccccc12)NC(=O)[C@H](CCC(=O)O)NC(=O)[C@H](Cc1ccccc1)NC(=O)[C@H](Cc1ccc(O)cc1)NC(=O)[C@H](Cc1cccnc1)NC(C)=O,
,,CNC(=O)[C@H](Cc1c[nH]c2ccccc12)NC(=O)[C@H](CCC(=O)O)NC(=O)[C@H](Cc1ccccc1)NC(=O)[C@@H](N)Cc1ccc(O)cc1 (HELM PEPTIDE1{Y.F.E.W.[CN[*:1]]}$$$$V2.0),Activity [2]: inactive
Insoluble,0.4,CNC(=O)[C@H](Cc1c[nH]c2ccccc12)NC(=O)[C@H](CCC(=O)O)NC(=O)[C@H](Cc1ccccc1)NC(=O)[C@H](Cc1ccc(O)cc1)NC(=O)[C@H](Cc1cccnc1)NC(C)=O,
,,CNC(=O)[C@H](Cc1ccc(Cl)cc1)NC(=O)[C@H](CCC(=O)O)NC(=O)[C@H](Cc1ccccc1)NC(=O)[C@H](Cc1ccc(C(O)P(=O)(O)O)cc1)NC(=O)[C@H](Cc1cccnc1)NC(C)=O (some centres not stated) (Ac-[3Pal][X7]FE[Phe(4-Cl)]-NHMe),IC50 [4]: 489 µM
,0.28,CNC(=O)[C@@H](Cc1c[nH]c2ccccc12)NC(=O)[C@H](CCC(=O)O)NC(=O)[C@H](Cc1ccccc1)NC(=O)[C@H](Cc1ccc(O)cc1)NC(=O)[C@H](CC(=O)O)NC(C)=O,
,0.25,CNC(=O)[C@H](Cc1ccccc1)NC(=O)[C@H](CCC(=O)O)NC(=O)[C@H](Cc1ccccc1)NC(=O)[C@H](Cc1ccc(O)cc1)NC(=O)CCC(=O)O (HELM PEPTIDE1{[O=C(O)CCC(=O)[*:2]].Y.F.E.F.[CN[*:1]]}$$$$V2.0),
,1,CNC(=O)[C@H](Cc1c[nH]c2cc(Cl)ccc12)NC(=O)[C@H](CCC(=O)O)NC(=O)[C@H](Cc1ccccc1)NC(=O)[C@H](Cc1ccc(O)cc1)NC(=O)[C@H](Cc1cccnc1)NC(C)=O (Ac-[3Pal]YFE[Trp(6-Cl)]-NHMe),
,2.5,CNC(=O)[C@H](Cc1c[nH]c2ccccc12)NC(=O)[C@H](CCC(=O)O)NC(=O)[C@H](Cc1ccccc1)NC(=O)[C@H](Cc1ccc(O)cc1)NC(=O)[C@H](CCC(=O)O)NC(C)=O,
Insoluble,,CNC(=O)[C@@H](Cc1c[nH]c2ccccc12)NC(=O)[C@H](CCC(=O)O)NC(=O)[C@H](Cc1ccccc1)NC(=O)[C@H](Cc1ccc(O)cc1)NC(=O)[C@H](CCC(=O)O)NC(C)=O,
Insoluble,,CNC(=O)[C@H](Cc1ccc(Cl)cc1)NC(=O)[C@H](CCC(=O)O)NC(=O)[C@H](Cc1ccccc1)NC(=O)[C@H](Cc1ccc(O)cc1)NC(=O)[C@H](Cc1cccnc1)NC(C)=O (Ac-[3Pal]YFE[Phe(4-Cl)]-NHMe),
,3.3,CNC(=O)[C@H](Cc1c[nH]c2cc(Cl)ccc12)NC(=O)[C@H](CCC(=O)O)NC(=O)[C@H](Cc1ccccc1)NC(=O)[C@H](Cc1ccc(O)cc1)NC(=O)[C@H](CCC(=O)O)NC(C)=O (HELM PEPTIDE1{[ac].E.Y.F.E.[O=C([C@H](Cc1c[nH]c2cc(Cl)ccc12)N[*:1])[*:2]].[CN[*:1]]}$$$$V2.0),
